Data published in ChEMBL document CHEMBL3997768, “The synthesis and antistaphylococcal activity of dehydroabietic acid derivatives: modifications at C12 and C7” (2017).
In brackets after ≈: the same amount, converted by molar mass. Activity calls are given as the source filed them. How the calls were made is not given here.

How the values were obtained:
Assay type in all cases: functional
[1] = system: Escherichia coli; assay: Antibacterial activity against Escherichia coli AB1157 at 50 ug/ml after 18 hrs by two fold serial dilution method
How it was run: (§1)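 Strains were grown overnight at 37 °C in TSB without antibiotic, diluted 1000-fold, and grown 2–3 h to A600 0.6. They were then diluted 1:400 in fresh TSB. Compounds in DMSO were two-fold serially diluted to a final 0.39–50 and mixed with an equal volume of bacteria. A600 was read after 18 h. MIC is the lowest concentration inhibiting growth. Triplicate; vancomycin and tetracycline were positive controls.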

[2] = system: Staphylococcus aureus; assay: Antibacterial activity against erythromycin-resistant Staphylococcus aureus NRS-70 after 18 hrs by two fold serial dilution method; settings: NRS-70, 18 h
How it was run: (§2)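 Strains grown overnight at 37 °C in TSB without antibiotic. Cultures were diluted 1000-fold, grown at 37 °C for 2–3 h to A600 0.6, then diluted 1:400 in fresh TSB. Equal volumes of bacteria and two-fold serial DMSO dilutions (final 0.39–50) were mixed. A600 was read after 18 h. MIC was the lowest concentration inhibiting growth. Run in triplicate, with vancomycin and tetracycline controls.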

[3] = system: Staphylococcus aureus; assay: Antibacterial activity against gentamicin-resistant Staphylococcus aureus NRS-108 after 18 hrs by two fold serial dilution method; settings: NRS-108, 18 h; how it was run: as §2
[4] = system: Staphylococcus aureus; assay: Antibacterial activity against linezolid-resistant Staphylococcus aureus NRS-271 containing phage type E-MRSA after 18 hrs by two fold serial dilution method; settings: NRS-271, 18 h; how it was run: as §2
[5] = system: Staphylococcus aureus; assay: Antibacterial activity against Staphylococcus aureus Newman after 18 hrs by two fold serial dilution method; how it was run: as §1
[6] = system: Staphylococcus aureus; assay: Antibacterial activity against aminoglycosides/tetracycline-resistant Staphylococcus aureus NRS-1 after 18 hrs by two fold serial dilution method; settings: NRS-1, 18 h; how it was run: as §2
[7] = system: Staphylococcus aureus; assay: Antibacterial activity against oxacillin/tetracycline-resistant Staphylococcus aureus NRS-100 after 18 hrs by two fold serial dilution method; settings: NRS-100, 18 h; how it was run: as §2

## CC(C)c1cc2c(cc1Br)[C@@]1(C)CCC[C@@](C)(C(=O)O)[C@@H]1C/C2=N\OCCCNC(=O)Cc1ccc(C(F)(F)F)cc1
[1]
  Activity: inactive
[2]
  MIC: 2.39 to 3.84 µM (≈ 1.56 to 2.5 µg/mL)
[3]
  MIC: 2.39 to 3.84 µM (≈ 1.56 to 2.5 µg/mL)
[4]
  MIC: 4.8 to 9.59 µM (≈ 3.13 to 6.25 µg/mL)
[5]
  MIC: 3.84 µM (≈ 2.5 µg/mL)
[6]
  MIC: > 19.2 µM
[7]
  MIC: 4.8 to 9.59 µM (≈ 3.13 to 6.25 µg/mL)

## CC(C)c1cc2c(cc1Br)[C@@]1(C)CCC[C@@](C)(C(=O)O)[C@@H]1C/C2=N\OCCNC(=O)c1cc2ccccc2s1
[1]
  Activity: inactive
[2]
  MIC: 2.04 to 4.09 µM (≈ 1.25 to 2.5 µg/mL)
[3]
  MIC: 2.55 to 4.09 µM (≈ 1.56 to 2.5 µg/mL)
[4]
  MIC: 2.05 to 2.55 µM (≈ 1.25 to 1.56 µg/mL)
[5]
  MIC: 2.04 to 4.09 µM (≈ 1.25 to 2.5 µg/mL)
[6]
  MIC: 4.09 to 5.12 µM (≈ 2.5 to 3.13 µg/mL)
[7]
  MIC: 2.55 to 4.09 µM (≈ 1.56 to 2.5 µg/mL)

## CC(C)c1cc2c(cc1Br)[C@@]1(C)CCC[C@@](C)(C(=O)O)[C@@H]1C/C2=N\OCCNC(=O)c1ccc(Br)s1
[1]
  Activity: inactive
[2]
  MIC: 2.44 to 3.9 µM (≈ 1.56 to 2.5 µg/mL)
[3]
  MIC: 2.44 to 3.9 µM (≈ 1.56 to 2.5 µg/mL)
[4]
  MIC: 2.44 to 3.9 µM (≈ 1.56 to 2.5 µg/mL)
[5]
  MIC: 3.9 µM (≈ 2.5 µg/mL)
[6]
  MIC: 4.89 to 9.76 µM (≈ 3.13 to 6.25 µg/mL)
[7]
  MIC: 4.89 µM (≈ 3.13 µg/mL)

## CC(C)c1cc2c(cc1Br)[C@@]1(C)CCC[C@@](C)(C(=O)O)[C@@H]1C/C2=N\OCCCNC(=O)c1cc2ccccc2s1
[1]
  Activity: inactive
[2]
  MIC: > 40 µM
[3]
  MIC: > 40 µM
[4]
  MIC: > 40 µM
[5]
  MIC: 4 µM (≈ 2.5 µg/mL)
[6]
  MIC: > 40 µM
[7]
  MIC: > 40 µM

## CC(C)c1cc2c(cc1Br)[C@@]1(C)CCC[C@@](C)(C(=O)O)[C@@H]1C/C2=N\OCCCNC(=O)c1cc(Br)cs1
[1]
  Activity: inactive
[2]
  MIC: 1.91 to 2.38 µM (≈ 1.25 to 1.56 µg/mL)
[3]
  MIC: 2.38 to 3.82 µM (≈ 1.56 to 2.5 µg/mL)
[4]
  MIC: 2.38 to 3.82 µM (≈ 1.56 to 2.5 µg/mL)
[5]
  MIC: 1.91 to 3.82 µM (≈ 1.25 to 2.5 µg/mL)
[6]
  MIC: 4.78 to 9.55 µM (≈ 3.13 to 6.25 µg/mL)
[7]
  MIC: 4.78 µM (≈ 3.13 µg/mL)

## CC(C)c1cc2c(cc1Br)[C@@]1(C)CCC[C@@](C)(C(=O)O)[C@@H]1C/C2=N\OCCNC(=O)c1ccc(Cl)s1
[1]
  Activity: inactive
[2]
  MIC: 2.62 to 4.19 µM (≈ 1.56 to 2.5 µg/mL)
[3]
  MIC: 2.62 to 4.19 µM (≈ 1.56 to 2.5 µg/mL)
[4]
  MIC: 1.56 to 2.5 µM (≈ 0.93 to 1.49 µg/mL)
[5]
  MIC: 4.19 µM (≈ 2.5 µg/mL)
[6]
  MIC: 5.25 to 10.5 µM (≈ 3.13 to 6.25 µg/mL)
[7]
  MIC: 4.19 µM (≈ 2.5 µg/mL)

## CC(C)c1cc2c(cc1Br)[C@@]1(C)CCC[C@@](C)(C(=O)O)[C@@H]1C/C2=N\OCCCNC(=O)c1cccc(C(F)(F)F)c1
[1]
  Activity: inactive
[2]
  MIC: 4.91 µM (≈ 3.13 µg/mL)
[3]
  MIC: 3.92 to 4.91 µM (≈ 2.5 to 3.13 µg/mL)
[4]
  MIC: 3.92 to 4.91 µM (≈ 2.5 to 3.13 µg/mL)
[5]
  MIC: 1.96 to 3.92 µM (≈ 1.25 to 2.5 µg/mL)
[6]
  MIC: > 19.6 µM
[7]
  MIC: 4.91 µM (≈ 3.13 µg/mL)

## CC(C)c1cc2c(cc1Br)[C@@]1(C)CCC[C@@](C)(C(=O)O)[C@@H]1C/C2=N\OCCCNC(=O)c1ccc(C(F)(F)F)cc1
[1]
  Activity: inactive
[2]
  MIC: 1.96 to 2.45 µM (≈ 1.25 to 1.56 µg/mL)
[3]
  MIC: 2.45 to 3.92 µM (≈ 1.56 to 2.5 µg/mL)
[4]
  MIC: 2.45 to 3.92 µM (≈ 1.56 to 2.5 µg/mL)
[5]
  MIC: 1.96 to 3.92 µM (≈ 1.25 to 2.5 µg/mL)
[6]
  MIC: 9.8 to 19.6 µM (≈ 6.25 to 12.5 µg/mL)
[7]
  MIC: 4.91 µM (≈ 3.13 µg/mL)

## CC(C)c1cc2c(cc1Br)[C@@]1(C)CCC[C@@](C)(C(=O)O)[C@@H]1C/C2=N\OCCCNC(=O)c1ccc(Cl)s1
[1]
  Activity: inactive
[2]
  MIC: 2.56 to 4.1 µM (≈ 1.56 to 2.5 µg/mL)
[3]
  MIC: 2.56 to 4.1 µM (≈ 1.56 to 2.5 µg/mL)
[4]
  MIC: 2.56 to 4.1 µM (≈ 1.56 to 2.5 µg/mL)
[5]
  MIC: 2.05 to 4.1 µM (≈ 1.25 to 2.5 µg/mL)
[6]
  MIC: 10.2 to 20.5 µM (≈ 6.25 to 12.5 µg/mL)
[7]
  MIC: 5.13 µM (≈ 3.13 µg/mL)

## CC(C)c1cc2c(cc1Br)[C@@]1(C)CCC[C@@](C)(C(=O)O)[C@@H]1C/C2=N\OCCNC(=O)c1cccc(C(F)(F)F)c1
[1]
  Activity: inactive
[2]
  MIC: 2.5 to 4.01 µM (≈ 1.56 to 2.5 µg/mL)
[3]
  MIC: 2.5 to 4.01 µM (≈ 1.56 to 2.5 µg/mL)
[4]
  MIC: 2.5 to 4.01 µM (≈ 1.56 to 2.5 µg/mL)
[5]
  MIC: 4.01 µM (≈ 2.5 µg/mL)
[6]
  MIC: 5.02 µM (≈ 3.13 µg/mL)
[7]
  MIC: 5.02 µM (≈ 3.13 µg/mL)
